Reference: ChEMBL document CHEMBL1142517, “Discovery of an orally bioavailable small molecule inhibitor of prosurvival B-cell lymphoma 2 proteins” (J Med Chem, 2008)

Columns and labels:
[1] = Ratio of AUC for Sprague-Dawley rat at 5 mg/kg, po to EC50 for human NCI-H146 cells in presence of 10% human serum; assay type: functional
Method in brief: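 The cells were treated for 48 h in medium with 10% human serum, and viability was read by CellTiter-Glo luminescence.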

[2] = Cytotoxicity against IL3-dependent mouse FL5.12 cells overexpressing human Bcl-XL assessed as cell viability after 24 hrs by MTS assay in absence of serum; assay type: functional, cell-based; conditions: FL5.12, 24 h
Method in brief: (§1)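 Mouse FL5.12 cells transfected with Bcl-XL or Bcl-2, deprived of IL-3 (no FBS or WEHI-3B conditioned medium) for 2 days. Then moved to serum-free gelatin medium (3.4 mg/mL bovine gelatin) with serially diluted compound for 24 h. Viability by MTS or CellTiter-Glo. Determinations in duplicate.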

[3] = Cytotoxicity against human NCI-H146 cells assessed as cell viability after 48 hrs in presence of 10% human serum; assay type: functional, cell-based; conditions: NCI-H146, 48 h
Method in brief: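 NCI-H146 SCLC cells maintained in RPMI 1640 with 10% FBS at 37 °C, 5% CO2. Treated for 48 h in medium with 10% human serum. Viability by CellTiter-Glo luminescence. Values from duplicate runs.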

[4] = target: Apoptosis regulator Bcl-2 (Homo sapiens, UniProt P10415); test: Displacement of fluorescein labeled Bax peptide from Bcl2 by fluorescence polarization assay
Apoptosis regulator Bcl-2, sequence (P10415 whole entry): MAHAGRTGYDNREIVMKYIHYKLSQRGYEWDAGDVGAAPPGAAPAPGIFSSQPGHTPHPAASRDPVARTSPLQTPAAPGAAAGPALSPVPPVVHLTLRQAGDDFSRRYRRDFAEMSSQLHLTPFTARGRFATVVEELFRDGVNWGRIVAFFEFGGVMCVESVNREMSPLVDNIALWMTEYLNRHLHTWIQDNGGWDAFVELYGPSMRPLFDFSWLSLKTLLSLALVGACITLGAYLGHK

[5] = Cytotoxicity against IL3-dependent mouse FL5.12 cells overexpressing human Bcl2 assessed as cell viability after 24 hrs by MTS assay in absence of serum; assay type: functional, cell-based; conditions: FL5.12, 24 h; method in brief: as §1
[6] = AUC in Sprague-Dawley rat at 5 mg/kg, po; assay type: ADME, organism-based; design: dose 5 mg/kg, route oral; conditions: plasma
Method in brief: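 Sprague-Dawley rats, single 5 mg/kg oral dose by gavage in 10% DMSO in PEG-400, n = 3. Heparinized blood taken before dosing and at set times. Plasma proteins precipitated with acetonitrile, then LC-MS/MS against spiked plasma standards with an internal standard. AUC by linear trapezoidal rule.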

[7] = Cmax in Sprague-Dawley rat at 5 mg/kg, po; assay type: ADME, organism-based; design: dose 5 mg/kg, route oral; conditions: in vivo
Method in brief: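 Rats (Sprague-Dawley) given 5 mg/kg by oral gavage in 10% DMSO/PEG-400, n = 3. Serial heparinized blood samples. Plasma drug level by LC-MS/MS after acetonitrile protein precipitation, quantified by linear regression of peak-area ratio to internal standard. Concentration–time data fitted multiexponentially.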

[8] = Oral bioavailability in Sprague-Dawley rat at 5 mg/kg; assay type: ADME, organism-based; conditions: in vivo
[9] = AUC in CD1 mouse at 50 mg/kg, po; assay type: ADME, organism-based; design: dose 50 mg/kg, route oral; conditions: plasma
Method in brief: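 CD-1 mice, single 50 mg/kg oral gavage in 2% DMSO/5% Tween-80/20% propylene glycol/73% D5W, n = 27. Groups of three euthanized by CO2 at set times and blood taken by cardiac puncture. Plasma by LC-MS/MS. AUC by linear trapezoidal rule.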

[10] = AUC in cynomolgus monkey at 2.5 mg/kg, po; assay type: ADME, organism-based, Macaca fascicularis; design: dose 2.5 mg/kg, route oral; conditions: plasma
Method in brief: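 Cynomolgus monkeys, single 2.5 mg/kg oral dose in 10% DMSO in PEG-400 by gastric intubation followed by 5 mL water, n = 3. Serial heparinized plasma assayed by LC-MS/MS. AUC by linear trapezoidal rule.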

[11] = AUC in Beagle dog at 2.5 mg/kg, iv or po; assay type: ADME, organism-based, Canis lupus familiaris; design: dose 2.5 mg/kg, route oral; conditions: plasma
Method in brief: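 Beagle dogs, single 2.5 mg/kg dose in 10% DMSO in PEG-400, n = 3 per route. Intravenous dose given as a slow cephalic-vein bolus; oral dose by gavage followed by 10 mL water. Plasma by LC-MS/MS. AUC by linear trapezoidal rule.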

[12] = Oral elimination half life in Sprague-Dawley rat; assay type: ADME, organism-based; conditions: in vivo, read-out: beta t1/2 (converted)
[13] = Oral elimination half life in cynomolgus monkey; assay type: ADME, organism-based, Macaca fascicularis; conditions: in vivo, read-out: beta t1/2 (converted)
[14] = Oral bioavailability in CD1 mouse; assay type: ADME, organism-based; conditions: in vivo
[15] = Oral bioavailability in Sprague-Dawley rat; assay type: ADME, organism-based; conditions: in vivo
[16] = Oral elimination half life in CD1 mouse; assay type: ADME, organism-based; conditions: in vivo, read-out: beta t1/2 (converted)
[17] = Oral bioavailability in Beagle dog; assay type: ADME, organism-based, Canis lupus familiaris; conditions: in vivo
NCI-H1963 (Homo sapiens) = test: Antitumor activity against human NCI-H1963 cells xenografted C.B-17 SCID-bg mouse assessed as inhibition of tumor growth at 100 mg/kg, po daily once for 21 days; conditions: 504 h, read-out: TGI
[18] = Oral elimination half life in Beagle dog; assay type: ADME, organism-based, Canis lupus familiaris; conditions: in vivo, read-out: beta t1/2 (converted)
[19] = Oral bioavailability in cynomolgus monkey; assay type: ADME, organism-based, Macaca fascicularis; conditions: in vivo

Structure (SMILES) | Ki [4] [nM] | AUC [6] [µM·h] | Ratio [1] | EC50 [2] [nM] | EC50 [3] [nM] | EC50 [5] [nM] | further results
CN(C)CC[C@H](CSc1ccccc1)Nc1ccc(S(=O)(=O)NC(=O)c2ccc(N3CCN(CC4=C(c5ccc(Cl)cc5)CCOC4)CC3)cc2)cc1[N+](=O)[O-] | 2.4 |  |  | 55 | 266 | 33 | 
CN(C)CC[C@H](CSc1ccccc1)Nc1ccc(S(=O)(=O)NC(=O)c2ccc(N3CCN(C/C4=C(\c5ccc(Cl)cc5)CCCCCC4)CC3)cc2)cc1[N+](=O)[O-] | < 1 |  |  | 21 | 200 | 39 | 
O=C(NS(=O)(=O)c1ccc(NCCSc2ccccc2)c([N+](=O)[O-])c1)c1ccc(N2CCN(Cc3ccccc3-c3ccc(Cl)cc3)CC2)cc1 | < 1 | 10.4 | 0.32 |  | 33000 |  | Cmax [7]: 1150 nM; bioavailability [8]: 28%
CN(C)CC[C@H](CSc1ccccc1)Nc1ccc(S(=O)(=O)NC(=O)c2ccc(N3CCN(Cc4ccccc4-c4ccc(Cl)cc4)CC3)cc2)cc1S(=O)(=O)C(F)(F)F | < 1 | 0.83 | 21 | 12 | 39.4 | 4.7 | 
O=C(NS(=O)(=O)c1ccc(N[C@H](CCN2CCOCC2)CSc2ccccc2)c([N+](=O)[O-])c1)c1ccc(N2CCN(Cc3ccccc3-c3ccc(Cl)cc3)CC2)cc1 | < 1 | 1.16 | 1.9 |  | 610 |  | Cmax [7]: 200 nM; bioavailability [8]: 16%
CN(C)CC[C@H](CSc1ccccc1)Nc1ccc(S(=O)(=O)NC(=O)c2ccc(N3CCN(Cc4ccccc4-c4ccc(Cl)cc4)CC3)cc2)cc1S(C)(=O)=O | < 1 |  |  | 415 | 3490 | 170 | 
CN(C)CC[C@H](CSc1ccccc1)Nc1ccc(S(=O)(=O)NC(=O)c2ccc(N3CCN(Cc4ccccc4-c4ccc(Cl)cc4)CC3)cc2)cc1 | < 1 |  |  | 15000 | 78700 | 2700 | 
O=C(NS(=O)(=O)c1ccc(N[C@H](CCN2CCOCC2)CSc2ccccc2)c(S(=O)(=O)C(F)(F)F)c1)c1ccc(N2CCN(CC3=C(c4ccc(Cl)cc4)CCCC3)CC2)cc1 | < 1 | 3.87 | 65.7 | 0.7 | 58.9 | 1.1 | AUC [9]: 25.2 µM·h; AUC [10]: 1.9 µM·h; AUC [11]: 3.8 µM·h
Cc1cc(S(=O)(=O)NC(=O)c2ccc(N3CCN(Cc4ccccc4-c4ccc(Cl)cc4)CC3)cc2)ccc1N[C@H](CCN(C)C)CSc1ccccc1 | < 1 |  |  |  | 28800 | 673 | 
CN(C)CC[C@H](CSc1ccccc1)Nc1ccc(S(=O)(=O)NC(=O)c2ccc(N3CCN(Cc4ccccc4-c4ccc(Cl)cc4)CC3)cc2)cc1C(F)(F)F | < 1 | 4.41 | 1.8 | 122 | 2460 | 42 | Cmax [7]: 370 nM; bioavailability [8]: 24%
CN(C)CC[C@H](CSc1ccccc1)Nc1ccc(S(=O)(=O)NC(=O)c2ccc(N3CCN(Cc4ccccc4-c4ccc(Cl)cc4)CC3)cc2)cc1C(=O)C(F)(F)F | < 1 | 1.25 | 0.62 | 329 | 2010 | 55 | 
CN(C)CC[C@H](CSc1ccccc1)Nc1ccc(S(=O)(=O)NC(=O)c2ccc(N3CCN(Cc4ccccc4-c4ccc(Cl)cc4)CC3)cc2)cc1[N+](=O)[O-] [ABT 737] |  | 0.28 |  | 30 | 87 | 7.7 | bioavailability [8]: 6%
CC1(C)CCC(c2ccc(Cl)cc2)=C(CN2CCN(c3ccc(C(=O)NS(=O)(=O)c4ccc(N[C@H](CCN5CCOCC5)CSc5ccccc5)c(S(=O)(=O)C(F)(F)F)c4)cc3)CC2)C1 [NAVITOCLAX] |  | 6.26 |  | 4.2 | 86.7 | 5.9 | half-life [12]: 4 h; half-life [13]: 4 h; AUC [9]: 56.7 µM·h; bioavailability [14]: 20%; bioavailability [15]: 20%; half-life [16]: 4 h; AUC [10]: 6.61 µM·h; bioavailability [17]: 20%; inhibition in vivo at 100 mg/kg (NCI-H1963 (Homo sapiens)): 100%; half-life [18]: 4 h; bioavailability [19]: 20%; bioavailability [8]: 20%; AUC [11]: 27.8 µM·h

The next lines start with results.

Ki [4] [nM] | AUC [6] [µM·h] | Structure (SMILES) | Ratio [1] | EC50 [2] [nM] | EC50 [3] [nM] | EC50 [5] [nM] | further results
< 1 | 2.19 | CN(C)CC[C@H](CSc1ccccc1)Nc1ccc(S(=O)(=O)NC(=O)c2ccc(N3CCN(Cc4ccccc4-c4ccc(Cl)cc4)CC3)cc2)cc1C#N | 1.1 | 225 | 1930 | 49 | 
< 1 |  | CN(C)CC[C@H](CSc1ccccc1)Nc1ccc(S(=O)(=O)NC(=O)c2ccc(N3CCN(CC4=C(c5ccc(Cl)cc5)CCC(C)(C)C4)CC3)cc2)cc1[N+](=O)[O-] |  | 0.9 | 98 | 0.6 | 
< 1 |  | CN(C)CC[C@H](CSc1ccccc1)Nc1ccc(S(=O)(=O)NC(=O)c2ccc(N3CCN(Cc4ccccc4-c4ccc(Cl)cc4)CC3)cc2)cc1OC(F)(F)F |  | 805 | 5080 | 230 | 
< 1 |  | CN(C)CC[C@H](CSc1ccccc1)Nc1ccc(S(=O)(=O)NC(=O)c2ccc(N3CCN(CC4=C(c5ccc(Cl)cc5)CCCCC4)CC3)cc2)cc1[N+](=O)[O-] |  | 5 | 51.9 | < 1 | 
< 1 | 0.65 | CN(C)CC[C@H](CSc1ccccc1)Nc1ccc(S(=O)(=O)NC(=O)c2ccc(N3CCN(CC4=C(c5ccc(Cl)cc5)CCCC4)CC3)cc2)cc1[N+](=O)[O-] | 25.3 | 29 | 25.7 | 11 | 
< 1 |  | CN(C)CC[C@H](CSc1ccccc1)Nc1ccc(S(=O)(=O)NC(=O)c2ccc(N3CCN(CC4=C(c5ccc(Cl)cc5)CCC4)CC3)cc2)cc1[N+](=O)[O-] |  | 143 | 691 | 51 | 
